The subject of assay [1] is Escherichia coli. In words: Inhibition of Escherichia coli DHDPS-catalyzed condensation of pyruvate and aspartate semi-aldehyde at 5 mM measured after 1 min by UV-spectrophotometric analysis. Summed up: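 E. coli DHDPS in 200 mM HEPES pH 8.0 was pre-incubated 1 min with inhibitor (from 100% DMSO; final 5 mM), with a DMSO-only control. Activity was then read by the coupled DHDPR assay, following NADPH oxidation at 340 nm at 30 °C. The result is % inhibition relative to the control.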

Assay [2] deals with Escherichia coli. As to the kind of experiment: Inhibition of Escherichia coli DHDPS-catalyzed condensation of pyruvate and aspartate semi-aldehyde at 50 mM after 60 mins by UV-spectrophotometric analysis.
Assay [3] in a line: (§1) Inhibition of Escherichia coli DHDPS-catalyzed condensation of pyruvate and aspartate semi-aldehyde by UV-spectrophotometric analysis. The note with it: read-out: Ki(app). In outline:
(§2)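 Time-dependent assay: DHDPS in HEPES pH 8.0 (raised to 500 mM for the acidic inhibitor) was pre-incubated with inhibitor at 0.5–25 mM. Aliquots were serially diluted before adding to substrates, and residual rate was measured by DHDPR/NADPH coupling at 340 nm at 30 °C. Decay curves of v_t/v_0 were fitted per Copeland. Ki app came from a y-intercept isotherm midpoint, and Ki* app from k_obs versus [I].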

Assay [4] has as its system Escherichia coli. The assay is described as §1. To be noted: TDE = time-dependent effect. In outline: as §2

Consider six compounds from ChEMBL document CHEMBL1955825, “1,3-Phenylene bis(ketoacid) derivatives as inhibitors of Escherichia coli dihydrodipicolinate synthase” (Bioorg Med Chem, 2012).

A word on the inhibition: it is the relative decrease from the control value, in per cent.

Consider `O=C(O)/C(=N\O)c1cccc(/C(=N/O)C(=O)O)c1`, for which the inhibition in the assay on Escherichia coli [1] is 23%; in the assay on Escherichia coli [2] it was 34%.

`COC(=O)C(=O)c1cccc(C(=O)C(=O)OC)c1` gave an inhibition with Escherichia coli [1] of 2%.

Consider `COC(=O)/C(=N\O)c1cccc(/C(=N/O)C(=O)OC)c1`, for which the Ki in assay [3] is 330 µM. In the assay with Escherichia coli [1], this compound returned an inhibition of 15%.

As for `O=C(O)C(=O)c1cccc(C(=O)C(=O)O)c1`, the Ki in assay [3] was determined as 2960 µM. The same compound displayed an inhibition in the assay with Escherichia coli [1] of 49%.

Consider `O=C(O)C(=O)c1cccc(C(=O)C(=O)O)c1O`, for which the values for the inhibition entry in the assay on Escherichia coli [4] and in the assay on Escherichia coli [1] were “tde” and 10%, respectively. In addition, the Ki in assay [3] came out at 290 µM.

`COC(=O)C(=O)c1cccc(C(=O)C(=O)OC)c1O`: the inhibition result is “tde” in the assay with Escherichia coli [4] and 10% with Escherichia coli [1]. For the same compound, the Ki in assay [3] was found to be 40 µM.
